This excerpt belongs to a sample that is enriched for hits.
ROMK mod = human ROMK K+ channel modulation, primary screen; AID 1918; 130,000 tested, 2% active; Tet-inducible ROMK, thallium flux fluorescence; actives lie on both sides; P48048; B-score at 10 µM;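 active means signal ratio slope over the read window, or its plate-corrected B-score, at least 3 SD from the plate mean, either direction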;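 further: B-score of the F/F0 ratio slope over 7 to 12 s after thallium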
Target sequence (P48048 whole entry, looked up): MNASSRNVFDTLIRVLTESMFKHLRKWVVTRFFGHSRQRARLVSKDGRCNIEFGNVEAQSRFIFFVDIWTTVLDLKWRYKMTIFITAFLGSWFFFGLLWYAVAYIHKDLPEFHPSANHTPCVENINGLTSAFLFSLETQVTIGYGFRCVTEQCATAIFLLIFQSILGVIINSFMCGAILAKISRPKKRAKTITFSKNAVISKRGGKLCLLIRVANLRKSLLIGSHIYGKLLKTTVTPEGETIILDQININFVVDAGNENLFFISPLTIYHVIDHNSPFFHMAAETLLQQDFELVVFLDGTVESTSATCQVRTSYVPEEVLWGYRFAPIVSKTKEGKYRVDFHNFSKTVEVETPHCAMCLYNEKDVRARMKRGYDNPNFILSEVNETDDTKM
Pf gamet viab = kills late stage P. falciparum gametocytes; P. falciparum stage V gametocytes, ATP luminescence, 24 h; inhibition, % at 10.9 µM; 150,000 tested, 0.065% active; AID 743093;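 active means inhibition above the mean plus 3 SD of compounds within the control limits, set per campaign, cut at about 38% in these data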
Biofilm kill mix = mixture kills Candida albicans biofilm cells; C. albicans biofilm persisters + clotrimazole, fluorescence viability; primary screen in compound mixtures of four per well; inhibition, % at 7.6 µM; 120,000 tested, 0.02% active;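 active means inhibition above 30.3% in the primary screen of four-compound pools, then above 30% when the compound was retested; inconclusive means passed the primary limit but could not be retested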;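 further: compounds exposed to preformed 24 h biofilms for 48 h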
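Assay system: C. albicans biofilms / Medium: RPMI/MOPS medium, pH 7.0 / Schedule: biofilm formation 24 h, compound exposure 48 h, 37 °C / Measured by: Alamar Blue fluorescence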
ROMK retest = retested hit modulating human ROMK potassium channel; 3,000 tested, 54% active; normalized thallium flux (F/F0 slope) at 10 µM; shares compounds with ROMK mod; ROMK thallium flux, fluorescence ratio; hits give low values;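 active means Flux at 10 µM at least 3 SD below or above vehicle control mean in one or both replicates; inconclusive means no clear call, values can overlap the other calls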
Each line names hits and unclear results; the compound was inactive in the other large screens (follow-up assays come after a bar, where shown).

CCOC(=O)c1nc2sc(C)c(C)c2c(=O)[nH]1	none (no result: Biofilm kill mix)
CN(C)/C(=N\S(=O)(=O)c1ccc(Br)cc1)c1ccccc1	none (no result: ROMK mod, Biofilm kill mix)
COc1cccc(/C=C(/C#N)c2ccc(Cl)cc2)c1OCc1cccc(C(=O)O)c1	ROMK mod 2.4 (no result: Pf gamet viab) | ROMK retest inactive
Cc1ccc(S(=O)(=O)CC(=O)c2ccccc2)cc1	none (no result: Biofilm kill mix)
Cc1cc(C=C2C(=O)c3ccccc3C2=O)c(C)n1C	none
Cc1cccc(NC(=S)N(CCN(C)C)Cc2cc3cccc(C)c3[nH]c2=O)c1	none
CCOc1ccc(N=C2NC(=O)S/C2=C\c2ccc(N(C)C)cc2)cc1	none (no result: ROMK mod, Biofilm kill mix)
CCOc1cccc(NC(=O)/C(C#N)=C/c2cccnc2)c1	none (no result: ROMK mod) | ROMK retest 0.035
Cc1[nH]c(=O)[nH]c(=S)c1C(=O)Nc1ccc(Cl)c(Cl)c1	none (no result: ROMK mod, Biofilm kill mix)
COc1cc(N(Cc2ccccc2)Cc2ccccc2)c2ncn(C(C)C)c2c1	none (no result: ROMK mod, Biofilm kill mix)
O=c1[nH]c(=O)n(Cc2ccco2)c2c1C(C(F)(F)F)(C(F)(F)F)N=C(CCc1ccccc1)N2	none (no result: ROMK mod, Pf gamet viab, Biofilm kill mix) | ROMK retest 0.063
CCc1ccc(NS(=O)(=O)c2ccc3oc(=O)ccc3c2)cc1	none (no result: ROMK mod, Biofilm kill mix)
Nc1ccccc1S(=O)(=O)NC1=NCCCCC1	none
CCCCCCCCCCCC(=O)NC(Cc1ccc(OC)c([N+](=O)[O-])c1)C(=O)O (centres undefined)	ROMK mod 4.5 | ROMK retest inconclusive
CCc1cc2ccc(C)cc2nc1SCC(=O)Nc1cc(C)on1	none (no result: ROMK mod)
O=C(NCc1cccnc1)/C(=C/c1ccc(-c2cccc(Cl)c2)o1)S(=O)(=O)c1ccccc1	ROMK mod -5.3 (no result: Biofilm kill mix) | ROMK retest 0.051
CCOC(=O)N1CCN(C(=O)c2cc3c(=O)[nH]c4ccccc4c3s2)CC1	none (no result: Biofilm kill mix)
O=C1N/C(=C/c2ccc(N3CCOCC3)o2)C(=O)N1c1cccc(Cl)c1	ROMK mod -4.9 | ROMK retest 0.039
Cc1c(NC(=O)/C(C#N)=C/c2ccc(-c3cc(Cl)ccc3Cl)o2)c(=O)n(-c2ccccc2)n1C	none (no result: ROMK mod)
O=C(NC1=NCCS1)NC12CC3CC(CC(C3)C1)C2	none (no result: ROMK mod, Pf gamet viab, Biofilm kill mix) | ROMK retest 0.066
CCOC(=O)C1(CCOc2ccccc2)CCN(Cc2ccncc2)CC1	none (no result: ROMK mod)
CCOC(=O)C1(CC2CC2)CCN(Cc2cn[nH]c2-c2ccccc2)CC1	none
CCOC(=O)/C(=C\c1cccc(O)c1)c1nc2sc(C)c(C)c2c(=O)[nH]1	ROMK mod -4.1 | ROMK retest 0.058
Cc1ccc(SCC(=O)Nc2cc([N+](=O)[O-])ccc2O)cc1	none
Cc1[nH]nc2c1C(c1ccoc1)C(C#N)=C(N)O2 (centres undefined)	none (no result: Pf gamet viab, Biofilm kill mix)
COc1ccc(N(CC(=O)Nc2ccccc2C(N)=O)S(=O)(=O)c2ccc(C)c([N+](=O)[O-])c2)cc1	none (no result: Pf gamet viab) | ROMK retest 0.067
CCn1cc(S(=O)(=O)N2CCN(Cc3cccc(Cl)c3)CC2)cn1	none
Cc1ccccc1[C@@H](NC(=O)OC(C)(C)C)C(=O)OC(C)(C)C	none (no result: ROMK mod, Biofilm kill mix)
CN(C)CCCNC(=S)Nc1ccc(Br)cc1	none (no result: ROMK mod)
CC(=O)N(C)Cc1ccc(C(=O)CCl)cc1	none
CCN(CC)C(=O)c1ccc2c(c1[N+](=O)[O-])C(=O)c1ccccc1C2=O	none (no result: ROMK mod, Pf gamet viab)
CCOC(=O)c1c(NC(=O)C2CCCO2)sc(C(N)=O)c1C (centres undefined)	none
CCCCCCCCOc1ccc(C2CC(=O)NC2=O)cc1 (centres undefined)	none (no result: ROMK mod, Biofilm kill mix)
Cc1nn(-c2ccc(F)cc2)c(C)c1CN1CCN(CCC(C)C)C(CCO)C1 (centres undefined)	none
C/C(=N\NC(=O)COc1ccccc1[N+](=O)[O-])c1cccs1	ROMK mod 1.4 (no result: Pf gamet viab) | ROMK retest inactive
CCOc1cc(N2CCOCC2)c(OCC)cc1NC(=O)COc1ncnc2ccccc12	none (no result: Biofilm kill mix)
CC1CCCCC1NC(=O)Cn1cnc2ccccc2c1=O (centres undefined)	none (no result: Pf gamet viab, Biofilm kill mix)
CN1C(=O)S/C(=C\c2ccccc2OCc2ccc(C(=O)O)cc2)C1=O	none
O=C(CN1C(=O)NC2(CCCCCCC2)C1=O)NC1CCCc2ccccc21 (centres undefined)	none (no result: ROMK mod)
C#CCOCCOCCOCCNc1nc(N2CCN(C(=O)Cn3cc(CC(C)O)nn3)CC2)nc(N2CCN(C(=O)[C@H](CCCCN)n3cc(CC(C)O)nn3)CC2)n1 (some centres undefined)	none (no result: ROMK mod, Biofilm kill mix)
CCC(NC(=O)/C(=C\c1ccc2c(c1)OCO2)NC(C)=O)C(=O)O (centres undefined)	none
CS(=O)(=O)c1ccc(S(=O)CC(=O)OCc2ccccc2)c([N+](=O)[O-])c1 (centres undefined)	ROMK mod -5.3 | ROMK retest 0.053
O=C(NC1=NCCS1)C12CC3CC(C1)CC(C(=O)NC1=NCCS1)(C3)C2	none (no result: Pf gamet viab, Biofilm kill mix)
COc1ccc(OC)c(S(=O)(=O)NCc2ccccn2)c1	none (no result: ROMK mod, Biofilm kill mix)
COCCn1c(SCc2ccc(C)cc2)nc2c1c(=O)[nH]c(=O)n2C	none (no result: ROMK mod, Biofilm kill mix)
CCOC(=O)c1c(CSc2ccc(C)cc2)n(C)c2cc(Br)c(O)c(CN(C)C)c12	none (no result: ROMK mod) | ROMK retest 0.051
S=C(Nc1ccc(Cl)c(Cl)c1)NC1CCN(Cc2ccccc2)CC1	none (no result: ROMK mod, Pf gamet viab)
CC(C)Nc1nnc(SCC(=O)NCc2ccc3c(c2)OCO3)s1	none
Cc1c(NC(=O)/C(C#N)=C/C2CC=CCC2)c(=O)n(-c2ccccc2)n1C (centres undefined)	ROMK mod -5 (no result: Pf gamet viab, Biofilm kill mix) | ROMK retest 0.043
O=C1/C(=C/c2cccnc2)CCc2c1[nH]c1ccccc21	none (no result: ROMK mod)
Cc1cccc(N2C(=O)c3cccc4c(N5CCCCC5)c([N+](=O)[O-])cc(c34)C2=O)c1C	none
CCOC(=O)N1CCN(C(=O)CN(c2ccc(C)cc2)S(=O)(=O)c2c(C)noc2C)CC1	none (no result: Pf gamet viab, Biofilm kill mix)
COCC(C)Nc1nc(C)c(C(C)=O)s1 (centres undefined)	none
COc1ccc(/C=N/N(Cc2ccccc2)c2ccccc2)cc1O	none
CC(=O)c1ccc(Nc2cc(C)nc3ccccc23)cc1	none
OCCNc1nc(-c2ccccc2)nc2c1oc1ccccc12	none
CCOc1ccc(C(=O)NC(C)(C)CC)cc1	none (no result: ROMK mod)
CC1(c2ccccc2)CC(C)(C)N(C(=O)CSc2nnc(N)s2)c2ccccc21 (centres undefined)	none (no result: ROMK mod)
O=C(CSc1c2c(nc3cc(Cl)ccc13)CCCC2)NCCN1CCOCC1	none
CC(=O)c1cccc(N(C(=O)CS(=O)CC(=O)Nc2ccc(F)cc2)C(C(=O)NC2CCCCC2)c2ccc(C)o2)c1 (centres undefined)	none (no result: ROMK mod)
O=C(NC(CC(=O)N1CCN(c2ccc([N+](=O)[O-])cc2)CC1)c1ccccc1)c1ccccc1Cl (centres undefined)	none
O=C(O)c1ccc(CS(=O)(=O)c2cccc(C(F)(F)F)c2)o1	none (no result: ROMK mod, Pf gamet viab, Biofilm kill mix) | ROMK retest inactive
Cc1ccc(-c2csc(NC(=O)Cc3ccc(F)cc3)n2)o1	ROMK mod 4.9 | ROMK retest inactive
Cc1ccc(NC(=O)CSc2nnc(CNC(=O)c3cccs3)o2)c(C)c1	none
O=C(O)c1ccc(S(=O)(=O)Nc2ccc3c(c2)OCCO3)cc1	none (no result: ROMK mod, Biofilm kill mix)
O=C(CCN=C1NS(=O)(=O)c2ccccc21)N1CCc2ccccc2C1	none
c1ccc(CSc2n[nH]c(-c3ccco3)n2)cc1	ROMK mod 2 (no result: Biofilm kill mix) | ROMK retest inactive
CCC(CC)COC(=O)C1=C(C)NC(=O)NC1c1ccc(N(C)C)cc1 (centres undefined)	none (no result: ROMK mod, Biofilm kill mix)
Cc1cccc(-n2c(C)cc(C=C3C(=O)c4ccccc4C3=O)c2C)c1	none (no result: ROMK mod, Pf gamet viab, Biofilm kill mix) | ROMK retest 0.036
c1ccc(-n2cc(CNCCc3cscn3)c(-c3ccc4c(c3)OCO4)n2)cc1	ROMK mod -3.1 | ROMK retest 0.05

Screens from PubChem.
